One test has as its system MV4-11. Kind of test: Antiproliferative activity against human MV411 cells.
The subject of test [1] is BaF3. Kind of test: Antiproliferative activity against human BaF3 cells expressing FLT3. The settings on record: Mus musculus.
Test [2] relates to BaF3. Kind of test: Antiproliferative activity against […] BaF3 cells at 10 uM. Type of test: functional.
The nature of test [3]: Inhibition of c-fms. More on the design: species or system Homo sapiens.
In test [4] the target is Mast/stem cell growth factor receptor Kit (Homo sapiens, UniProt P10721). Kind of test: Inhibition of c-kit.
Test [5] has as its target Platelet-derived growth factor receptor beta (Homo sapiens, UniProt P09619). Description: Inhibition of PDGFRbeta.
Test [6] deals with Tyrosine-protein kinase Fes/Fps (Homo sapiens) (UniProt P07332). Description: Inhibition of FES at 3 uM. In short, it runs like this:
(§1)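 Run in an external kinase selectivity panel at 3 µM compound with 100 µM ATP. Reported as percent inhibition.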

The target in test [7] is ALK tyrosine kinase receptor (Homo sapiens) (UniProt Q9UM73). Description: Inhibition of ALK at 3 uM. In short, it runs like this: as §1
Chain of ALK tyrosine kinase receptor (Homo sapiens) (Q9UM73 19-1620 limits assumed): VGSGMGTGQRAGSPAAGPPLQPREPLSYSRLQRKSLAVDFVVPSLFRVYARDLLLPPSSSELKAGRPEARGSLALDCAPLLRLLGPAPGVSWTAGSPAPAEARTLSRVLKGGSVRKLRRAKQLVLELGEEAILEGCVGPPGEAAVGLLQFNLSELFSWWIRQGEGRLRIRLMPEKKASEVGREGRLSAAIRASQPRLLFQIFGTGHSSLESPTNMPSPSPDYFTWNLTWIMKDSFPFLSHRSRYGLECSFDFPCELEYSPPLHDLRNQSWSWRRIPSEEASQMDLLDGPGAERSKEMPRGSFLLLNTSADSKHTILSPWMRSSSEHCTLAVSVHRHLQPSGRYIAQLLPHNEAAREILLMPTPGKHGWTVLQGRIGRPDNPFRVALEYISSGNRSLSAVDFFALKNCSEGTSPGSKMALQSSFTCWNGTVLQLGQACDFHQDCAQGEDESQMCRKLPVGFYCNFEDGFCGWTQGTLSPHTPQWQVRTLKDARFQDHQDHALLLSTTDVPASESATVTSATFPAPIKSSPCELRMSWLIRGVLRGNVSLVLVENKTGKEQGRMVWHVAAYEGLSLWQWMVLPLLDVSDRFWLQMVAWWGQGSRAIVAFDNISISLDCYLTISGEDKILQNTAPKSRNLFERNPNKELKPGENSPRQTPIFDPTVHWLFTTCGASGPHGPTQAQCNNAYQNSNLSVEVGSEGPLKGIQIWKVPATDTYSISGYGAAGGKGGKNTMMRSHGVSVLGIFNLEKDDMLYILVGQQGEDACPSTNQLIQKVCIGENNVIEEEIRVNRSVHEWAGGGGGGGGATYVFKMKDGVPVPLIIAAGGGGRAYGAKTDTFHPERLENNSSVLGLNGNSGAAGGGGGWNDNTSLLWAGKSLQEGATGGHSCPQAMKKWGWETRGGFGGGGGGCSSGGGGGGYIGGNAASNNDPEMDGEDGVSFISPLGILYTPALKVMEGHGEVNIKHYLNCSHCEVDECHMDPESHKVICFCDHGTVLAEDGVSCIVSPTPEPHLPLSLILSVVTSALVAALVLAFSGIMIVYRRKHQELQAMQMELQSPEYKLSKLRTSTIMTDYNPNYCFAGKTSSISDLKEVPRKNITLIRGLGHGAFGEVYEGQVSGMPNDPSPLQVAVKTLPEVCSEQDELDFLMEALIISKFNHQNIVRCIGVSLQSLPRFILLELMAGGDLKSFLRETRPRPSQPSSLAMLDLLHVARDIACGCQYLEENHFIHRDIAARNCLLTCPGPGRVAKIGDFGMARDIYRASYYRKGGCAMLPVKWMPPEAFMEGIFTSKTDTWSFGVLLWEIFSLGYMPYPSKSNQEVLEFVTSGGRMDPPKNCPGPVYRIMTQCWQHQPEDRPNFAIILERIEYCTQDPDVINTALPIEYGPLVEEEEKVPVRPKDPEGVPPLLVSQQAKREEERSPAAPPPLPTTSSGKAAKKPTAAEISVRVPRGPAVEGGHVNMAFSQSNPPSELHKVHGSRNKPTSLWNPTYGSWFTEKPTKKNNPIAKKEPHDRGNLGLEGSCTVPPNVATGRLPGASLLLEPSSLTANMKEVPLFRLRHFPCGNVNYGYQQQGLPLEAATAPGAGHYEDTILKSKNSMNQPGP

Chain of Platelet-derived growth factor receptor beta (P09619 whole entry): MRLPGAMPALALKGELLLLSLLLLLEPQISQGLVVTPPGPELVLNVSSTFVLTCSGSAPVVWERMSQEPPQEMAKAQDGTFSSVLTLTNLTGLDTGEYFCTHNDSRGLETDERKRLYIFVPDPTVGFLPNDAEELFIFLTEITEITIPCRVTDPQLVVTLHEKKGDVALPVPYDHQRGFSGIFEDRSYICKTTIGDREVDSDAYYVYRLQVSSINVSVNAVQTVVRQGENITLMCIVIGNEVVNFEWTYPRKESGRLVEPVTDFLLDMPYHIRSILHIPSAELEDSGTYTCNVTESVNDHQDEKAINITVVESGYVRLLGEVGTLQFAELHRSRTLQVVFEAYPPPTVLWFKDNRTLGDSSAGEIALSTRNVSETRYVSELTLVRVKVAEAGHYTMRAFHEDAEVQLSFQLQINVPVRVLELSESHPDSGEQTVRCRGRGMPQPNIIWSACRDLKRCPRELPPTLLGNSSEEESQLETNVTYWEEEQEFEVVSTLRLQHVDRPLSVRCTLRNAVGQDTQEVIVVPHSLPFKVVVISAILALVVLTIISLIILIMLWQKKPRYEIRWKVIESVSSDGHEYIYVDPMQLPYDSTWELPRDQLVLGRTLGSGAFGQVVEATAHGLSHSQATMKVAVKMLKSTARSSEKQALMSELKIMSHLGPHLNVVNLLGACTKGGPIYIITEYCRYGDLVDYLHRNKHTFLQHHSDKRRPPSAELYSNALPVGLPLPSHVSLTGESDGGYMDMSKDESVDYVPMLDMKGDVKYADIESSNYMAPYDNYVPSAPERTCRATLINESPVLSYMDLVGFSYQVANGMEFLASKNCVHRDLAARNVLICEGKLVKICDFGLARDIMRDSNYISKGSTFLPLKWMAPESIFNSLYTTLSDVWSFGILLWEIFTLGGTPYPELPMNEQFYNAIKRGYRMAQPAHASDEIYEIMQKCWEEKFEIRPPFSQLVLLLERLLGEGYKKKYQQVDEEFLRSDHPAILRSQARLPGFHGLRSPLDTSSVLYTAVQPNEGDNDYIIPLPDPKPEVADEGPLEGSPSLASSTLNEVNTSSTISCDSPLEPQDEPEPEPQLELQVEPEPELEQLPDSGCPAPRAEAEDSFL
Chain of Mast/stem cell growth factor receptor Kit (P10721 whole entry): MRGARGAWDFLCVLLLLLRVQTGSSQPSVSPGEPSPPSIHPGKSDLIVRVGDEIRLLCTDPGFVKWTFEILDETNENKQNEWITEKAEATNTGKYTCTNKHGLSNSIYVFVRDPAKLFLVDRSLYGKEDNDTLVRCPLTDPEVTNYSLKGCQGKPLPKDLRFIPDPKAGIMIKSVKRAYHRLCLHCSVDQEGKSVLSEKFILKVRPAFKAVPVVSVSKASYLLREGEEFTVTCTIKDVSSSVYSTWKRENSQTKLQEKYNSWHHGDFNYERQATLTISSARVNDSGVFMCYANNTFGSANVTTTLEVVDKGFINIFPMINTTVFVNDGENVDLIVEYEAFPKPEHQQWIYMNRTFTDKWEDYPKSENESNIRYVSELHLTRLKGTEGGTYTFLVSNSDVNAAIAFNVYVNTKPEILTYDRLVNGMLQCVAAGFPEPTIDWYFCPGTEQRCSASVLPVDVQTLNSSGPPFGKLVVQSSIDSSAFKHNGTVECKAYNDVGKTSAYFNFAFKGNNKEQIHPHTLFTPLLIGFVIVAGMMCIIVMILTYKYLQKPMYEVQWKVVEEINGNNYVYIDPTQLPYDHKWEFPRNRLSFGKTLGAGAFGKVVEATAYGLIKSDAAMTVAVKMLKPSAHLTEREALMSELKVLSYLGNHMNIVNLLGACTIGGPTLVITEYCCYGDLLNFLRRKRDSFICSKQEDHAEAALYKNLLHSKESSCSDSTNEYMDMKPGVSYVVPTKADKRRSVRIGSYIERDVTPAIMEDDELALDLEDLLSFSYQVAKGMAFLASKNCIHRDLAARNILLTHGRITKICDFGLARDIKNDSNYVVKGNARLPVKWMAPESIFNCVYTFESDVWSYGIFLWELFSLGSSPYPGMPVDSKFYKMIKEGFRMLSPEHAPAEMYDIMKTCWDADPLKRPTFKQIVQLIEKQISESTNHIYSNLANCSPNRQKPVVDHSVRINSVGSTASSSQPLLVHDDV
Chain of Tyrosine-protein kinase Fes/Fps (Homo sapiens) (P07332 whole entry): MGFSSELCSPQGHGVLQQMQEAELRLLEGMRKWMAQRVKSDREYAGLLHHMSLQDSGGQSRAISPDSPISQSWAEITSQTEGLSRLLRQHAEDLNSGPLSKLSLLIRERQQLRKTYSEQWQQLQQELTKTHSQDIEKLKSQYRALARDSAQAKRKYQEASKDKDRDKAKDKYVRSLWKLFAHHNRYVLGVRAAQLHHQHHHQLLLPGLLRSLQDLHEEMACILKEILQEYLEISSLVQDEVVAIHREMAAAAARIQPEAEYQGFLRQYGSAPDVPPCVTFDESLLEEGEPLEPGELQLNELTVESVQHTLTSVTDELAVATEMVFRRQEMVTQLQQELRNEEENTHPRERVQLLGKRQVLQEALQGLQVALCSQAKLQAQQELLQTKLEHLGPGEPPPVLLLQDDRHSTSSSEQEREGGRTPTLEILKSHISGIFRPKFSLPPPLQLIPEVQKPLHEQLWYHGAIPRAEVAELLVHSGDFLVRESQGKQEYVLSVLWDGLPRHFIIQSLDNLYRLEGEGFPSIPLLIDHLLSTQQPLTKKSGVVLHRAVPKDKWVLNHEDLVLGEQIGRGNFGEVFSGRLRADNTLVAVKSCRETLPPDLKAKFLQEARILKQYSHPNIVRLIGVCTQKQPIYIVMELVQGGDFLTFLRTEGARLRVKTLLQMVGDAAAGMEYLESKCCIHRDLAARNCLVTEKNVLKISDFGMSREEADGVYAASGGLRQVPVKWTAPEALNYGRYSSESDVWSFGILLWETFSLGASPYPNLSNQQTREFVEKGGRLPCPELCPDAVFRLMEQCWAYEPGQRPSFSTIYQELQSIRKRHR

As for `CO/N=C/c1c(N)ncnc1N1CCN(C(=O)Nc2ccc(C(C)C)cc2)CC1`, the IC50 with MV4-11 stood at 78 nM; in the test on BaF3 [1], 8 nM.
In turn, `CO/N=C/c1c(N)ncnc1N1CCN(C(=O)Nc2ccc(C3CCCCC3)cc2)CC1` showed an IC50 in the test on MV4-11 of 52 nM.
The same measure, in the same setting: then `Nc1ncnc(N2CCN(C(=O)Nc3ccc(N4CCCC4)cc3)CC2)c1/C=N/OCCN1CCOCC1`, with 362 nM.
The molecule `CC(C)Oc1ccc(NC(=O)N2CCN(c3ncnc(N)c3/C=N/OCCN3CCOCC3)CC2)cc1` returned a 50% inhibitory concentration (IC50) with MV4-11 of 177 nM.
With `CO/N=C/c1c(N)ncnc1N1CCN(C(=O)Nc2ccc(N3CCCCC3)cc2)CC1`, the half-inhibitory concentration (IC50) turned out to be 89 nM in the test with MV4-11 and 153 nM with BaF3 [1].
`CO/N=C/c1c(N)ncnc1N1CCN(C(=O)Nc2ccc(Cl)cc2)CC1` gave a 50% inhibitory concentration (IC50) in the test on MV4-11 above 1000 nM. In addition, the Activity in the test with BaF3 [2] is below 50%.
In the test with MV4-11, `CO/N=C/c1c(N)ncnc1N1CCN(C(=O)Nc2ccc(Oc3ccccc3)cc2)CC1` came in with an IC50 of 86 nM.
In turn, `Nc1ncnc(N2CCN(C(=O)Nc3ccc(N4CCCC4)cc3)CC2)c1/C=N/OCC(=O)N1CCOCC1` returned an IC50 in the test on MV4-11 of 458 nM.
Regarding `CS(=O)(=O)NCCO/N=C/c1c(N)ncnc1N1CCN(C(=O)Nc2ccc(N3CCCC3)cc2)CC1`, the IC50 in the test with MV4-11 is 554 nM.
Take `CO/N=C/c1c(N)ncnc1N1CCN(C(=O)Nc2ccc(OC3CCC3)nc2)CC1`: the IC50 with MV4-11 came to 111 nM.
Consider `CCO/N=C/c1c(N)ncnc1N1CCN(C(=O)Nc2ccc(OC(C)C)cc2)CC1`, for which, in the test with MV4-11, the IC50 was 77 nM.
As for `CO/N=C/c1c(N)ncnc1N1CCN(C(=O)Nc2ccc(N3CCOCC3)cc2)CC1`, in the test on MV4-11, half-maximal inhibition (IC50) required 515 nM. This molecule also registered an Activity in the test on BaF3 [2] below 50%.
Consider `CO/N=C/c1c(N)ncnc1N1CCN(C(=O)Nc2ccc(OC(C)C)cc2)CC1`, for which the half-maximal inhibitory concentration (IC50) in test [3] is 1280 nM; in the test on MV4-11, 79 nM; in test [4], 10.5 nM; in test [5], 10700 nM. Also, the figures for the inhibition in test [6] and in test [7] were 34% and 31%, respectively.
Turning to `CO/N=C/c1c(N)ncnc1N1CCN(C(=O)Nc2ccc(OC3CCCC3)nc2)CC1`, the IC50 with MV4-11 was 112 nM.
Turning to `CO/N=C/c1c(N)ncnc1N1CCN(C(=O)Nc2ccc(N3CCCC3)cc2)CC1`, the concentration for half-maximal inhibition (IC50) in the test on MV4-11 is 99 nM.
For the molecule `CCO/N=C/c1c(N)ncnc1N1CCN(C(=O)Nc2ccc(N3CCCCC3)cc2)CC1`, 58 nM corresponded to half-maximal inhibition with MV4-11 (IC50).
Still for that read-out and setting: then `CC(C)Oc1ccc(NC(=O)N2CCN(c3ncnc(N)c3/C=N/OCCCO)CC2)cc1`, with 283 nM; and `CC(C)Oc1ccc(NC(=O)N2CCN(c3ncnc(N)c3/C=N/OCCNS(C)(=O)=O)CC2)cc1`, with 415 nM.
Still for that read-out and setting: then `CC(C)Oc1ccc(NC(=O)N2CCN(c3ncnc(N)c3/C=N/OCC(=O)N3CCOCC3)CC2)cc1`, with 268 nM.
Same read-out and setting: then `CO/N=C/c1c(N)ncnc1N1CCN(C(=O)Nc2ccc(N(C)C)cc2)CC1`, with 472 nM; and `CCO/N=C/c1c(N)ncnc1N1CCN(C(=O)Nc2ccc(OC3CCC3)nc2)CC1`, with 65 nM.

These data come from ChEMBL document CHEMBL1149650, “4-Amino-6-piperazin-1-yl-pyrimidine-5-carbaldehyde oximes as potent FLT-3 inhibitors” (Bioorg Med Chem Lett, 2007).
